From ChEMBL document CHEMBL4330096, “Discovery of potent and selective 5-azaindazole inhibitors of leucine-rich repeat kinase 2 (LRRK2) - Part 1” (Bioorg Med Chem Lett, 2019) come the findings set out here.

Assay [1] addresses CDK2/Cyclin A2 (Homo sapiens) (UniProt P24941+P20248). Put plainly: Inhibition of CDK2/cyclinA (unknown origin) at 1 uM relative to control. The class given is protein-complex assay. In short, it runs like this: (§1)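 Single-point screen of each compound against a panel of 59 protein kinases, at 1 or 10 μM. The panel data are also summarised as a rescaled geometric mean selectivity score.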

Assay [2] has as its target Casein kinase 2 (Homo sapiens) (UniProt P67870+P68400+P19784+Q8NEV1). Put plainly: Inhibition of CK2 (unknown origin) at 1 uM relative to control. The class given is protein assay. In short, it runs like this: as §1
In assay [3] the target is Mitogen-activated protein kinase 8 (Homo sapiens) (UniProt P45983). Put plainly: Inhibition of JNK1 (unknown origin) at 1 uM relative to control. In short, it runs like this:
as §1

For assay [4], the target named is MAP/microtubule affinity-regulating kinase 3 (Homo sapiens) (UniProt P27448). Put plainly: Inhibition of MARK3 (unknown origin) at 1 uM relative to control. A digest of the protocol:
(§2)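 Single-concentration screen of each compound against a 59-protein-kinase panel, run at 10 µM or 1 µM. Activity relative to control is shown as a heat map across the panel.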

Assay [5] deals with MAP kinase-interacting serine/threonine-protein kinase 1 (Homo sapiens) (UniProt Q9BUB5). Put plainly: Inhibition of MNK1 (unknown origin) at 1 uM relative to control. In short, it runs like this:
as §2

The target of assay [6] is MAP kinase-interacting serine/threonine-protein kinase 2 (Homo sapiens) (UniProt Q9HBH9). Put plainly: Inhibition of MNK2 (unknown origin) at 1 uM relative to control. A digest of the protocol:
as §2

The target of assay [7] is T1, Serine/threonine-protein kinase Nek2 (Homo sapiens) (UniProt P51955).
T1 sequence (whole entry): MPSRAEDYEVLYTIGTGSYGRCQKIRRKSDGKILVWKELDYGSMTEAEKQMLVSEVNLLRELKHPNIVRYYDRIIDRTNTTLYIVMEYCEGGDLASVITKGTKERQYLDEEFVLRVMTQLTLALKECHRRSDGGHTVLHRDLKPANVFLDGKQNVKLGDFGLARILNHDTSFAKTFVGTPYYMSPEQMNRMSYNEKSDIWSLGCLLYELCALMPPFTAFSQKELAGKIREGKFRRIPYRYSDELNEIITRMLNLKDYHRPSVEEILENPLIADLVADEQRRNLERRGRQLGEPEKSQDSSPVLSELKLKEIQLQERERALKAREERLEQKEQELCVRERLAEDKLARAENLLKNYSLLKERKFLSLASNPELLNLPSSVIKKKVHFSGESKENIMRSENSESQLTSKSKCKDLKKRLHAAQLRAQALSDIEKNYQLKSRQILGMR
Put plainly: Inhibition of NEK2a (unknown origin) at 1 uM relative to control. A digest of the protocol:
as §2

The target in assay [8] is Serine/threonine-protein kinase PAK 4 (Homo sapiens) (UniProt O96013). Put plainly: Inhibition of PAK4 (unknown origin) at 1 uM relative to control. A digest of the protocol: as §2
Assay [9] deals with T2, Phosphorylase kinase (Homo sapiens) (UniProt P15735+P46020+P46019+Q93100+Q16816). Put plainly: Inhibition of PHK (unknown origin) at 1 uM relative to control. The class given is protein-complex assay. In short, it runs like this: as §2
Assay [10] has as its target Serine/threonine-protein kinase pim-1 (Homo sapiens) (UniProt P11309). Put plainly: Inhibition of PIM1 (unknown origin) at 1 uM relative to control. A digest of the protocol: as §2
For assay [11], the species on record is Homo sapiens. Put plainly: Inhibition of PKA (unknown origin) at 1 uM relative to control. A digest of the protocol: as §2
For assay [12], the target named is RAC-alpha serine/threonine-protein kinase (Homo sapiens) (UniProt P31749). Put plainly: Inhibition of PKBa (unknown origin) at 1 uM relative to control. A digest of the protocol:
as §2

For assay [13], the target named is RAC-beta serine/threonine-protein kinase (Homo sapiens) (UniProt P31751). Put plainly: Inhibition of PKBb (unknown origin) at 1 uM relative to control. In short, it runs like this:
as §2

For assay [14], the target named is Ribosomal protein S6 kinase alpha-3 (Homo sapiens) (UniProt P51812). Put plainly: Inhibition of RSK2 (unknown origin) at 1 uM relative to control. In short, it runs like this: (§3)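 Single-concentration screen across a panel of 59 protein kinases, with each compound tested at one fixed concentration. The read-out is residual kinase activity relative to control. Panel results are also condensed into a rescaled geometric mean (RGM) selectivity score.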
Ribosomal protein S6 kinase alpha-3 (Homo sapiens), sequence (P51812 whole entry): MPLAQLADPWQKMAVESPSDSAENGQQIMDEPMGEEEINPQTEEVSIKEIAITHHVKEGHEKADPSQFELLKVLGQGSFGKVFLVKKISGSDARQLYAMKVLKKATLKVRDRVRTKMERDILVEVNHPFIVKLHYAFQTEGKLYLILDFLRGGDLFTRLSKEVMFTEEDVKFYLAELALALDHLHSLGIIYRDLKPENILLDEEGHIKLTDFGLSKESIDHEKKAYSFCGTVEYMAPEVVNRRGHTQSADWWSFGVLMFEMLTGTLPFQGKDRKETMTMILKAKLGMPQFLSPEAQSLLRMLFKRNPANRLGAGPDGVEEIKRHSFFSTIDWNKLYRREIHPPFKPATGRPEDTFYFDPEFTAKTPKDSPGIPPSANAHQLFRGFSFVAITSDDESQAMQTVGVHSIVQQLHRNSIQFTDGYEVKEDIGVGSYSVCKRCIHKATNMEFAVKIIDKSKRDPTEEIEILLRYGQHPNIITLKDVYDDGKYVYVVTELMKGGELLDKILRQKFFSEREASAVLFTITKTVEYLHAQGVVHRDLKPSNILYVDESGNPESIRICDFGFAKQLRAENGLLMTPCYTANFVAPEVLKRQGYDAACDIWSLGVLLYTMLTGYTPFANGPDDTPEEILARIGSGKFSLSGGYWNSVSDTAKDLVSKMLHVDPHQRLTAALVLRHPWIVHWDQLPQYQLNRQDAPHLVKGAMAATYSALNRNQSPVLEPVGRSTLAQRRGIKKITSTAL

The target in assay [15] is T3, Serine/threonine-protein kinase Sgk1 (Homo sapiens) (UniProt O00141).
T3 sequence (whole entry): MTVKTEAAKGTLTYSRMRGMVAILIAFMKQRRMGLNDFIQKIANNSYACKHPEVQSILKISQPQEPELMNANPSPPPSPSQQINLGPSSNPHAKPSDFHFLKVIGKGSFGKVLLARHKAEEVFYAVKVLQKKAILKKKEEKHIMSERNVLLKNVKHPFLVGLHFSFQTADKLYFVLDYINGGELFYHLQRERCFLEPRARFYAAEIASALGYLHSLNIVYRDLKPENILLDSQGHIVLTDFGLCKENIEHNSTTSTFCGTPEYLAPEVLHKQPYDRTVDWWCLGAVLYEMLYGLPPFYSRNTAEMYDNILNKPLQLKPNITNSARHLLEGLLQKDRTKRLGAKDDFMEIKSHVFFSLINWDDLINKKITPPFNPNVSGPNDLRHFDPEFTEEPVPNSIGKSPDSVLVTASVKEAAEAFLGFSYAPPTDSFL
Put plainly: Inhibition of SGK1 (unknown origin) at 1 uM relative to control. In short, it runs like this: as §3

Assay [16] has as its target Proto-oncogene tyrosine-protein kinase Src (Homo sapiens) (UniProt P12931). Put plainly: Inhibition of Src (unknown origin) at 1 uM relative to control. A digest of the protocol: as §3
The target of assay [17] is SRSF protein kinase 1 (Homo sapiens) (UniProt Q96SB4). Put plainly: Inhibition of SRPK1 (unknown origin) at 1 uM relative to control. A digest of the protocol: as §3
SRSF protein kinase 1 (Homo sapiens), sequence (Q96SB4 whole entry): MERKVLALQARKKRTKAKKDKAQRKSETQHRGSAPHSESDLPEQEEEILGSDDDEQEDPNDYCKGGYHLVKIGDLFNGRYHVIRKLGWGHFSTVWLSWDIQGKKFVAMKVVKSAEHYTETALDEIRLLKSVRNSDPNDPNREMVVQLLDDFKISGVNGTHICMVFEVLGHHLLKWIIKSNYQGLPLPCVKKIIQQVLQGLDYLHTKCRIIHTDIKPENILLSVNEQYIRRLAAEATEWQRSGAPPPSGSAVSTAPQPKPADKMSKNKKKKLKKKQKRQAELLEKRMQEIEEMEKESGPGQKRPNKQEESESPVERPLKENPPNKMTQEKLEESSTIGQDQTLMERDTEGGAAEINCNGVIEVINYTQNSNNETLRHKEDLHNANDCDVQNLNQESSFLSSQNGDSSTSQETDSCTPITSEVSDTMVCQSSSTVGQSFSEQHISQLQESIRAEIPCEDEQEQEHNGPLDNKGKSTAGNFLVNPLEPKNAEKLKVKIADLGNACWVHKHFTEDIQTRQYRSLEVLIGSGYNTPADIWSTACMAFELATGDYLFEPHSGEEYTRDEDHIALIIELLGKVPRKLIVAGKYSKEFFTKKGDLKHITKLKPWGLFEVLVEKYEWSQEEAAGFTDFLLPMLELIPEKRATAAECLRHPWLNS
The target in assay [18] is Tyrosine-protein kinase SYK (Homo sapiens) (UniProt P43405). Put plainly: Inhibition of SYK (unknown origin) at 1 uM relative to control. A digest of the protocol: as §3
The species named for assay [19] is Homo sapiens. Put plainly: Inhibition of VEGFR (unknown origin) at 1 uM relative to control. In short, it runs like this:
as §3

The target of assay [20] is Aurora kinase B (Homo sapiens) (UniProt Q96GD4). Put plainly: Inhibition of Aurora B (unknown origin) at 10 uM relative to control. A digest of the protocol:
as §1

Assay [21] concerns the target Ribosomal protein S6 kinase alpha-5 (Homo sapiens) (UniProt O75582). Put plainly: Inhibition of MSK1 (unknown origin) at 10 uM relative to control. A digest of the protocol:
as §2

Assay [22] addresses T1, Serine/threonine-protein kinase Nek2 (Homo sapiens). Put plainly: Inhibition of NEK2a (unknown origin) at 10 uM relative to control. In short, it runs like this: as §2
For assay [23], the target named is T2, Phosphorylase kinase (Homo sapiens). Put plainly: Inhibition of PHK (unknown origin) at 10 uM relative to control. The class given is protein-complex assay. A digest of the protocol:
as §2

Broadly, the inhibition is the drop in the measured response relative to a control, in per cent.

Aurora kinase B (Homo sapiens), sequence (Q96GD4 whole entry): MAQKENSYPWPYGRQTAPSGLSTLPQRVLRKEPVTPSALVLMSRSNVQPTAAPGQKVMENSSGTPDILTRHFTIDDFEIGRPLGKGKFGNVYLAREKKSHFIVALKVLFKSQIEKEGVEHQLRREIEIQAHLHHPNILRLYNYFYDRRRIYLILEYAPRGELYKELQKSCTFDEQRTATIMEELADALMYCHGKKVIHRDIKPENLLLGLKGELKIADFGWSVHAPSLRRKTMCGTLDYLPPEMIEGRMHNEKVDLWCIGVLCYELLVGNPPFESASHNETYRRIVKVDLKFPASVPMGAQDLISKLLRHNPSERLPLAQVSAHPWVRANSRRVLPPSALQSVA
Ribosomal protein S6 kinase alpha-5 (Homo sapiens), sequence (O75582 whole entry, looked up): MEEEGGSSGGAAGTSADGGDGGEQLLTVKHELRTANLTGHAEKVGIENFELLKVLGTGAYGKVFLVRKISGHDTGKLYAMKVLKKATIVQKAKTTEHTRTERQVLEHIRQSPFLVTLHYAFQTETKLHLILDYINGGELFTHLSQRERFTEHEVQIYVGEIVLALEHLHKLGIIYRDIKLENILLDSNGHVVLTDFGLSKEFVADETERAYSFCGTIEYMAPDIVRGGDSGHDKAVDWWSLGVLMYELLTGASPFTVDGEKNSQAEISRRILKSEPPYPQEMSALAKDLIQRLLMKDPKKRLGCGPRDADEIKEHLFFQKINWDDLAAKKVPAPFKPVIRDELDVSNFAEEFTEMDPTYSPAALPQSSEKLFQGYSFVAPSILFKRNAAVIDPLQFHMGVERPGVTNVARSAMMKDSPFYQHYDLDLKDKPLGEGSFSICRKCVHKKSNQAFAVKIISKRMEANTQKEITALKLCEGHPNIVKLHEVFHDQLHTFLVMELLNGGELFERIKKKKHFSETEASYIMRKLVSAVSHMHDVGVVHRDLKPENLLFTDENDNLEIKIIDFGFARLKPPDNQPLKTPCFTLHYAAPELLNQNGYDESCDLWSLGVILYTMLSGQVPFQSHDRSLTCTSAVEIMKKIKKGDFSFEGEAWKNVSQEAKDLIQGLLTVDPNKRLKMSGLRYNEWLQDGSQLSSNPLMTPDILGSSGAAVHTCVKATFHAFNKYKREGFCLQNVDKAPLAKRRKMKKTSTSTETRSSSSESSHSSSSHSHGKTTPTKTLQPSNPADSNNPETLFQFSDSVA
MAP/microtubule affinity-regulating kinase 3 (Homo sapiens), sequence (P27448 whole entry, looked up): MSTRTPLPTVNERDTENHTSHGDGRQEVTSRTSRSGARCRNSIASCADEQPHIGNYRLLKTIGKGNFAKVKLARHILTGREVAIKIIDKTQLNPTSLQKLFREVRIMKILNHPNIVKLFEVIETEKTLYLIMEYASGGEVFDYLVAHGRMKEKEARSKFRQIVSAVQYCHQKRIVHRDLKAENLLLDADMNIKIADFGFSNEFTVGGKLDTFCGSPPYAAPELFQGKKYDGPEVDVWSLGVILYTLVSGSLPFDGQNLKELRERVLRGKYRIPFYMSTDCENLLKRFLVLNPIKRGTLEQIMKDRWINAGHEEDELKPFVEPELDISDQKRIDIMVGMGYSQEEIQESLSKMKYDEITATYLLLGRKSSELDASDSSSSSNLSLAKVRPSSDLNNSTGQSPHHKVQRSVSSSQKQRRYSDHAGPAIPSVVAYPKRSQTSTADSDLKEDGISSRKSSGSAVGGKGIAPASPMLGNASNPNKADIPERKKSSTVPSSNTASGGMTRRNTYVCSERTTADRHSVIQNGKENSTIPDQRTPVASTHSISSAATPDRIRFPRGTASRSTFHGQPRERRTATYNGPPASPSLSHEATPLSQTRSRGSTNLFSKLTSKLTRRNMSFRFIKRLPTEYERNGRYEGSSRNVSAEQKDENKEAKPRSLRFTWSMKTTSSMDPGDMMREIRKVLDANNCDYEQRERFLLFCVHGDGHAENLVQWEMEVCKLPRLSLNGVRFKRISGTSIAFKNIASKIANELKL
RAC-alpha serine/threonine-protein kinase (Homo sapiens), sequence (P31749 whole entry): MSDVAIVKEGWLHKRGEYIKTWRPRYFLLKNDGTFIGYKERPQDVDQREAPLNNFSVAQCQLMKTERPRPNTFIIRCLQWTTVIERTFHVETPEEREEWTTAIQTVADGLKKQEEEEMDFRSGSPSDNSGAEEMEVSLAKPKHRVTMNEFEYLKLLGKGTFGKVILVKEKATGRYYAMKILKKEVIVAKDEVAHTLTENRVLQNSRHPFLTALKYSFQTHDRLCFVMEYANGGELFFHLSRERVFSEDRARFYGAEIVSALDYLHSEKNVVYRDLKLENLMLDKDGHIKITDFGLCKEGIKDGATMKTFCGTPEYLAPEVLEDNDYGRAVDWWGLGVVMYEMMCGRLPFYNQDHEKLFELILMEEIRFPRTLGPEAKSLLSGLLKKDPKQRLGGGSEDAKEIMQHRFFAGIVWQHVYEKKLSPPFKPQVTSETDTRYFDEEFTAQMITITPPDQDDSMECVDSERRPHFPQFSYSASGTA
MAP kinase-interacting serine/threonine-protein kinase 2 (Homo sapiens), sequence (Q9HBH9 whole entry, looked up): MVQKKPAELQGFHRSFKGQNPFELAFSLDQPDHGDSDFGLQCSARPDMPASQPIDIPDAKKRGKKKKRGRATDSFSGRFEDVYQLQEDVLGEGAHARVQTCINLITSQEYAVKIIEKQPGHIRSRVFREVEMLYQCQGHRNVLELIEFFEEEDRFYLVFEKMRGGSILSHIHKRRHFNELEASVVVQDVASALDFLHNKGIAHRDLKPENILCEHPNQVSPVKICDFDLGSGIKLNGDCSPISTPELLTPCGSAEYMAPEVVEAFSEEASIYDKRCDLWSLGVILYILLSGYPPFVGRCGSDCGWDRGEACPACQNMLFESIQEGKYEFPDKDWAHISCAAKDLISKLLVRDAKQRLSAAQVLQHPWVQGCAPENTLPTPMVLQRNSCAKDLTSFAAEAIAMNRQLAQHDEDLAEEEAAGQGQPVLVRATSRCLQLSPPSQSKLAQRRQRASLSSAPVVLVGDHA
MAP kinase-interacting serine/threonine-protein kinase 1 (Homo sapiens), sequence (Q9BUB5 whole entry, looked up): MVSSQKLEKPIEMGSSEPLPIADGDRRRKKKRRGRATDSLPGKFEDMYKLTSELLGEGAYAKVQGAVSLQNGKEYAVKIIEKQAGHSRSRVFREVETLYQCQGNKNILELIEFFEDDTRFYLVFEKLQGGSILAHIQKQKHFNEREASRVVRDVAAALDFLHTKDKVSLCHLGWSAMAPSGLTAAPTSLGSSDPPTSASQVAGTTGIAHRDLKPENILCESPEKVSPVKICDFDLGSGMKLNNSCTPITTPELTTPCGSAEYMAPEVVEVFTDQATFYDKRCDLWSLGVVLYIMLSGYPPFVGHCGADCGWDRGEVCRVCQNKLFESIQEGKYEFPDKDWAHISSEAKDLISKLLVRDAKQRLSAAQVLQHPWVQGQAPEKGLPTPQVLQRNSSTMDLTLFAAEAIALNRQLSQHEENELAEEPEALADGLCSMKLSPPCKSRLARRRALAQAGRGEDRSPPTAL
Serine/threonine-protein kinase pim-1 (Homo sapiens), sequence (P11309 whole entry, looked up): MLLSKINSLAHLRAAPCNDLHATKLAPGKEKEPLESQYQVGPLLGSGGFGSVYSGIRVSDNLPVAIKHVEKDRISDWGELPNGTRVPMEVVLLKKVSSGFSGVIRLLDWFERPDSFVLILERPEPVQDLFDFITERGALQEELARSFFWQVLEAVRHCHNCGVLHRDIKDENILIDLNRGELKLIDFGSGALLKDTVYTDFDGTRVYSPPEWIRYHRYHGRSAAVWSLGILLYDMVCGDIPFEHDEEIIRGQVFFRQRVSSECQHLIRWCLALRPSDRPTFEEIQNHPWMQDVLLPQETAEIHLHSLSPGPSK

For the compound `c1cc(-c2n[nH]c3ccnc(OC4CCOCC4)c23)cc(N2CCOCC2)n1`, the inhibition in assay [1] was determined as 23%; in assay [2], 3%; in [3], 47%; in assay [4] it was 0%; in [5], 2%; in assay [6], 13%. The inhibition in assay [7] was found to be 0%; in assay [8], 0%; in assay [9], 15%; in [10], 34%; in assay [11], 26%; in [12] it was 0%. In addition, the inhibition in assay [13], in assay [14], in assay [15], in assay [16], in assay [17] and in [18] was 0% in each case. For the same compound, the inhibition in assay [19] was determined as 2%.
Consider `Cc1n[nH]c2ccnc(OC3CCCCC3)c12`, for which the inhibition in assay [20] amounted to 88%; in [21], 92%; in [22], 0%; in [23] it was 82%.
The corresponding values for `Cc1n[nH]c2ccnc(NC3CCCCC3)c12` are 80%, 55%, 0% and 60%.
For the compound `Cc1n[nH]c2ccnc(Nc3ccccc3F)c12`, the inhibition was determined as 80% in assay [20], 43% in [21], 2% in [22] and 45% in assay [23].
Regarding `CC(C)n1cc(-c2n[nH]c3ccnc(OC4CCOCC4)c23)cn1`, the inhibition in [1] is 66%; in [2] it was 20%; in assay [3], 27%; in assay [4], 18%; in [5] it was 0%; in [6], 5%. Also, the inhibition is 8% in [7]; 46% in [8]; 41% in assay [9]; 77% in [10]; 11% in [11]; 0% in assay [12]. Besides, the inhibition was found to be 27% in assay [13]; 58% in assay [14]; 12% in [15]; 0% in assay [16]; 0% in assay [17]; 0% in assay [18]. In [19], the inhibition was 59%.
`Cc1n[nH]c2ccnc(Nc3ccc4ncsc4c3)c12` came in with an inhibition in assay [21] of 77%.
